Measured values as given in publication PMC2922024 (Neuroscience letters, 2010).
Positions of bridges follow the written chain, without caps; N, C: chain ends. Residues, ends and D or L forms follow the SMILES beside them.

Tests used:
[1] = Free GsMTx4 in media with or without serum; type: in vitro ADME
PC12 cells = assay: Neurite outgrowth from PC12 cells; type: cell-based, rat; details: NGF 50 ng/ml alone, 48 h
In short: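 Rat PC12 cells were grown in high-glucose DMEM with 10% FBS, penicillin/streptomycin and 10 mM Hepes at 37 °C in 5% CO2. They were seeded at 4 × 10^4 per well, adhered overnight, then left untreated or given NGF (50 ng/ml final) for 48 h. Phase-contrast images were scored blinded: three random fields per well, at least 4 wells, fields of more than 10 cells, at least 250 cells per experiment. The percentage was calculated per image, and the longest neurite per bearing cell was averaged. Groups were compared by one-way ANOVA with Tukey–Kramer.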

Molecule	free concentration ([1]; culture media with 10% serum, mean (total) concentration 100 μM GsMTx4)	free drug concentration in media as share of the total ([1]; media with 10% serum)	length of the longest neurite per NBC (PC12 cells; untreated approximately 10 μm)	percentage of neurite bearing cells (PC12 cells; untreated ~1%)
CC(C)C[C@@H]1NC(=O)[C@@H](NC(=O)CN)CSSC[C@@H]2NC(=O)[C@@H]3CSSC[C@@H](C(=O)N[C@@H](CC(N)=O)C(=O)N[C@@H](Cc4ccccc4)C(=O)N[C@@H](CO)C(=O)N[C@@H](Cc4ccccc4)C(N)=O)NC(=O)[C@H](CC(C)C)NC(=O)[C@H](CCCCN)NC(=O)[C@H](Cc4ccccc4)NC(=O)[C@H](CC(C)C)NC(=O)[C@H](CCCCN)NC(=O)[C@H](CO)NC(=O)[C@H](CSSC[C@H](NC(=O)[C@H](CCCCN)NC(=O)[C@H](Cc4c[nH]c5ccccc45)NC(=O)[C@H](Cc4c[nH]c5ccccc45)NC(=O)[C@H](Cc4ccccc4)NC(=O)[C@H](CCC(=O)O)NC1=O)C(=O)N[C@@H](CC(N)=O)C(=O)N1CCC[C@H]1C(=O)N[C@@H](CC(N)=O)C(=O)N[C@@H](CC(=O)O)C(=O)N[C@@H](CC(=O)O)C(=O)N[C@@H](CCCCN)C(=O)N3)NC(=O)[C@H](CCCCN)NC(=O)[C@H](CC(C)C)NC(=O)[C@H](CCCCN)NC(=O)[C@@H]1CCCN1C(=O)[C@H](CCCNC(=N)N)NC2=O [GsMTx4] (H-GCLEFWWKCNPNDDKCCRPKLKCSKLFKLCNFSF-NH2; disulfide 2-17, 9-23, 16-30)	~ 5 μM	about 5%		
nerve growth factor (protein, UniProt P01139 122-241, looked up, Beta-nerve growth factor) Beta-nerve growth factor: SSTHPVFHMGEFSVCDSVSVWVGDKTTATDIKGKEVTVLAEVNINNSVFRQYFFETKCRASNPVESGCRGIDSKHWNSYCTTTHTFVKALTTDEKQAAWRFIRIDTACVCVLSRKATRRG			~ 20 μm	~ 20%
